How the values were obtained:
[1] = target: T1, Progesterone receptor (Oryctolagus cuniculus) (UniProt P06186); assay: Progestational activity by Clauberg test in rabbits as McPhail index after 3 mg subcutaneous dose; assay type: functional
T1 sequence (whole entry): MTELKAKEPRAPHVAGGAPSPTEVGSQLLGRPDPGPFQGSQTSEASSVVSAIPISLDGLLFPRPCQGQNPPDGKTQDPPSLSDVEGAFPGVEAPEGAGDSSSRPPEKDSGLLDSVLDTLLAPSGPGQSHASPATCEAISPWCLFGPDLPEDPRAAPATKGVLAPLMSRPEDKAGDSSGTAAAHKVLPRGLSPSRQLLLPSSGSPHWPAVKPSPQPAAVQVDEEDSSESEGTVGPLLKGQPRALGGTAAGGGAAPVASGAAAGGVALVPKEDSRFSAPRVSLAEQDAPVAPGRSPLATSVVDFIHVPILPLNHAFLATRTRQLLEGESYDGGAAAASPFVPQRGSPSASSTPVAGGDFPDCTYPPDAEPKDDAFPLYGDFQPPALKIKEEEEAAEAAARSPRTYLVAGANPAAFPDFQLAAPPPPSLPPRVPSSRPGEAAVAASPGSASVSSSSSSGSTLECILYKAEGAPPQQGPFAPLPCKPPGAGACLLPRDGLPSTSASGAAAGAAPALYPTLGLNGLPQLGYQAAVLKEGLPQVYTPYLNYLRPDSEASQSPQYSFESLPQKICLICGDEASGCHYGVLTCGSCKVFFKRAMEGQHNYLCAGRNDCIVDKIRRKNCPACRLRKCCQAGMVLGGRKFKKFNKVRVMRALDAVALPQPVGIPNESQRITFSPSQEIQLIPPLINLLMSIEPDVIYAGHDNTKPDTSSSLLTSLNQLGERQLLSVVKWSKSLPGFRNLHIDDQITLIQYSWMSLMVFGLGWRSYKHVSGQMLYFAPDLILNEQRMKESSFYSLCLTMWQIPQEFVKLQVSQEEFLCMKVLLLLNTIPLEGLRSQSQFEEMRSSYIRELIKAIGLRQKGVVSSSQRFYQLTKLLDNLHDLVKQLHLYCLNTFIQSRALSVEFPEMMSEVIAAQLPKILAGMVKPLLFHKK
Method in brief: (§1)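 Castrated infantile female New Zealand rabbits (800–1000 g) were primed with estradiol 0.5 μg sc daily for 6 days. They then received compound over 5 days (total 3–100 mg sc or 30–300 mg po).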

[2] = target: T2, Mineralocorticoid receptor (Rattus norvegicus) (UniProt P22199); assay: Antialdosterone activity in rats administered orally compared to Spironolactone(100)
T2 sequence (whole entry): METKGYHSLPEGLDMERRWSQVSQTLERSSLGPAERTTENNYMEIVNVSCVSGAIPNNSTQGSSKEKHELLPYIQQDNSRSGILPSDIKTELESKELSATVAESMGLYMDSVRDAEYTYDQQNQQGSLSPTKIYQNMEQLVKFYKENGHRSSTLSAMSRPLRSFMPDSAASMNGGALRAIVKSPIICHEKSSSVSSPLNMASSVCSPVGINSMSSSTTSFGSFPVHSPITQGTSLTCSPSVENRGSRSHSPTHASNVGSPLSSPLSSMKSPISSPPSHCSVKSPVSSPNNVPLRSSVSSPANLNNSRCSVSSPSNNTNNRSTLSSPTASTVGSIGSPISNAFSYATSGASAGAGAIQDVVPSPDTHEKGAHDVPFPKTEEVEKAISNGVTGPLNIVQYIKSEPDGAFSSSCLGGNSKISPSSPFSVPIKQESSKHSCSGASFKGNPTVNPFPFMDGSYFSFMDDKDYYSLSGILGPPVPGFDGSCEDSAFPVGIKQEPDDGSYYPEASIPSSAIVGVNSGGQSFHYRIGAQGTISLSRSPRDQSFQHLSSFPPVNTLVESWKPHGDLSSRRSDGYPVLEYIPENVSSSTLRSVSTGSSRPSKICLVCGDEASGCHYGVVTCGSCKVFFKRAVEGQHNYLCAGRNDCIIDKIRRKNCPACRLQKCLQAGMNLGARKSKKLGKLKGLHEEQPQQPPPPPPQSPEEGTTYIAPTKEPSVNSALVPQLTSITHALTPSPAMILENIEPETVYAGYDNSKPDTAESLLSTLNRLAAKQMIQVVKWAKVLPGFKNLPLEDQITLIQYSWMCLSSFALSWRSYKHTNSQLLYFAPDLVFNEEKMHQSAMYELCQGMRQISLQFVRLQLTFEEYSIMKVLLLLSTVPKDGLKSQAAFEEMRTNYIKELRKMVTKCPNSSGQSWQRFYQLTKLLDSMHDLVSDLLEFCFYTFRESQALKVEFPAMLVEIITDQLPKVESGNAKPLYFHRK

[3] = target: T1, Progesterone receptor (Oryctolagus cuniculus); assay: Relative binding to progesterone receptor compared to progesterone
Method in brief: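 Competitive binding to progesterone receptor from rabbit uterus using tritiated progesterone as ligand. Competition factor is the multiple of the concentration needed to give displacement equivalent to the standard; a high factor means weak binding.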

[4] = target: T1, Progesterone receptor (Oryctolagus cuniculus); assay: Progestational activity by Clauberg test in rabbits as McPhail index after 300 mg peroral dose; assay type: functional; method in brief: as §1
[5] = target: T3, Androgen receptor (Rattus norvegicus) (UniProt P15207); assay: Antiandrogenic activity after peroral administration as relative potency compared to Spironolactone; assay type: functional, organism-based
T3 sequence (whole entry): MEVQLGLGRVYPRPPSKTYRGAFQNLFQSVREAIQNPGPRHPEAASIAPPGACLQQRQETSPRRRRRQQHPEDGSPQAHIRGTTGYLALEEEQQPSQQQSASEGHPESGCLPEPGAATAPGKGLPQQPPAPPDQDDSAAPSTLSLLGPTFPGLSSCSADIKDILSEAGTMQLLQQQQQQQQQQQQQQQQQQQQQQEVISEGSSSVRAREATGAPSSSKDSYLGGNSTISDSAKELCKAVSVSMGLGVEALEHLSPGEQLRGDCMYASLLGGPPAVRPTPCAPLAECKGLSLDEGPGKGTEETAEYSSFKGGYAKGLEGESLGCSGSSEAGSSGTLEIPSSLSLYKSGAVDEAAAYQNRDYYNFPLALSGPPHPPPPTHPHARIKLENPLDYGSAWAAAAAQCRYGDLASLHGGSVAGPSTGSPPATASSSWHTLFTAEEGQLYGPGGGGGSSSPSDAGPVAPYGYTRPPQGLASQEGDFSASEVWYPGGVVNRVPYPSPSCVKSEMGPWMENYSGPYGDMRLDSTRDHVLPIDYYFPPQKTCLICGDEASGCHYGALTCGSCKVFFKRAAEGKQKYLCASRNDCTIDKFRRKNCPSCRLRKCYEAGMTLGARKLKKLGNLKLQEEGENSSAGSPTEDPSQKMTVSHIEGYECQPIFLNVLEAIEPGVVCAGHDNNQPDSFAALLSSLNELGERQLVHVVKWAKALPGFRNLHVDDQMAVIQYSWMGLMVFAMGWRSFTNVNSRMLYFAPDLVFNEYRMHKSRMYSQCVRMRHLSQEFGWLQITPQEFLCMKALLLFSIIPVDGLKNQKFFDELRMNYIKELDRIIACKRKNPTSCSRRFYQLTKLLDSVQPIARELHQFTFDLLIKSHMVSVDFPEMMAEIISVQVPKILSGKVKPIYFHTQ
Method in brief: (§2)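 Castrated male Wistar SPF rats (~100 g) were dosed once daily for 12 days, sc at 1–16 mg/rat or po at 1–100 mg/rat, each with testosterone propionate 0.1 mg/rat sc; controls got Tp alone. On day 13, fresh seminal vesicle and ventral prostate weights were taken as % of Tp control. Relative potency came from regression/covariance analysis.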

[6] = target: T1, Progesterone receptor (Oryctolagus cuniculus); assay: Progestational activity by Clauberg test in rabbits as McPhail index after 30 mg subcutaneous dose; assay type: functional; method in brief: as §1
[7] = target: T1, Progesterone receptor (Oryctolagus cuniculus); assay: Progestational activity by Clauberg test in rabbits as McPhail index after 100 mg subcutaneous dose; assay type: functional; method in brief: as §1
[8] = target: T1, Progesterone receptor (Oryctolagus cuniculus); assay: Progestational activity by Clauberg test in rabbits as McPhail index after 100 mg peroral dose; assay type: functional; method in brief: as §1
[9] = target: T1, Progesterone receptor (Oryctolagus cuniculus); assay: Progestational activity by Clauberg test in rabbits as McPhail index after 30 mg peroral dose; assay type: functional; method in brief: as §1
[10] = target: T3, Androgen receptor (Rattus norvegicus); assay: Antiandrogenic activity as prostate weight after subcutaneous administration compared to Spironolactone; assay type: functional, organism-based; settings: Prostate gland; method in brief: as §2
[11] = target: T1, Progesterone receptor (Oryctolagus cuniculus); assay: Progestational activity by Clauberg test in rabbits as McPhail index after 10 mg subcutaneous dose; assay type: functional; method in brief: as §1
[12] = target: T3, Androgen receptor (Rattus norvegicus); assay: Antiandrogenic activity as seminal vesicle weight after subcutaneous administration compared to Spironolactone; assay type: functional, organism-based; method in brief: as §2
Rattus norvegicus [13] = species: Rattus norvegicus; assay: Ovulation inhibitory activity in rats after 30 mg peroral dose
Rattus norvegicus [14] = species: Rattus norvegicus; assay: Ovulation inhibitory activity in rats after 100 mg peroral dose
Rattus norvegicus [15] = species: Rattus norvegicus; assay: Ovulation inhibitory activity in rats after 40 mg peroral dose

SMILES	Relative potency [2]	Ratio [3]	McPhail index [6]	McPhail index [7]	McPhail index [11]	further results
CC(=O)S[C@@H]1CC2=CC(=O)CCC2(C)C2CCC3(C)C(C21)[C@@H]1C[C@@H]1[C@@]31CCC(=O)O1 (stereo partly drawn)	186	14	–	–	–	McPhail index [1]: 1.6
CC(=O)S[C@@H]1CC2=CC(=O)C=C[C@]2(C)[C@H]2CC[C@@]3(C)[C@@H]([C@@H]4C[C@@H]4[C@@]34CCC(=O)O4)[C@H]12 (stereo in doubt)	333	33	1.7	2.6	1.2	McPhail index [4]: 2.8; Relative potency [5]: < 0.1; McPhail index [8]: 1.6; McPhail index [9]: 1; Relative potency [10]: 0.4; Relative potency [12]: 0.2
CC(=O)S[C@@H]1CC2=CC(=O)C=C[C@]2(C)[C@H]2CC[C@@]3(C)[C@@H]([C@@H]4C[C@@H]4[C@@]34CCC(=O)O4)[C@H]12 (stereo in doubt; 14)	115	76	–	–	–	–
CC(=O)S[C@@H]1CC2=CC(=O)CCC2(C)C2CCC3(C)C(C21)[C@H]1C[C@H]1[C@@]31CCC(=O)O1 (stereo partly drawn)	282	18	3.1	3.1	2.6	–
CC(=O)S[C@@H]1CC2=CC(=O)C=C[C@]2(C)[C@H]2CC[C@@]3(C)[C@@H]([C@@H]4C[C@@H]4[C@@]34CCC(=O)O4)[C@H]12 (stereo in doubt) [MESPIRENONE]	–	–	–	–	–	Inhibition (Rattus norvegicus [13]): 0%; Inhibition (Rattus norvegicus [14]): 20%
CC(=O)S[C@@H]1CC2=CC(=O)[C@@H]3C[C@@H]3C2(C)C2CCC3(C)C(C21)[C@@H]1C[C@@H]1[C@@]31CCC(=O)O1 (stereo partly drawn)	228	7.8	1.6	3.4	1	Inhibition (Rattus norvegicus [15]): 100%
CC(=O)S[C@@H]1CC2=CC(=O)CC[C@]2(C)[C@H]2CC[C@@]3(C)[C@@H](CC[C@@]34CCC(=O)O4)[C@H]12 [SPIRONOLACTONE]	–	–	–	–	–	Inhibition (Rattus norvegicus [15]): 16%; Inhibition (Rattus norvegicus [14]): 20%
CC(=O)S[C@@H]1CC2=CC(=O)[C@@H]3C[C@@H]3C2(C)C2CCC3(C)C(C21)[C@H]1C[C@H]1[C@@]31CCC(=O)O1 (stereo partly drawn)	281	19	3	3.1	2.4	Relative potency [10]: 2.4; Relative potency [12]: 1
